Measurements published in ChEMBL document CHEMBL4706494, “Design, synthesis characterization and biological evaluation of novel multi-isoform ALDH inhibitors as potential anticancer agents” (Eur J Med Chem, 2020).
Activity calls are given as the source filed them. The calls are words filed in the database; no cut-off is given here.

Tests used:
[1] = target: T1, Aldehyde dehydrogenase, dimeric NADP-preferring (Homo sapiens, UniProt P30838); assay: Inhibition of ALDH3A1 (unknown origin) assessed as NADH formation using 4-nitrobenzaldehyde as substrate
T1 sequence (P30838 whole entry): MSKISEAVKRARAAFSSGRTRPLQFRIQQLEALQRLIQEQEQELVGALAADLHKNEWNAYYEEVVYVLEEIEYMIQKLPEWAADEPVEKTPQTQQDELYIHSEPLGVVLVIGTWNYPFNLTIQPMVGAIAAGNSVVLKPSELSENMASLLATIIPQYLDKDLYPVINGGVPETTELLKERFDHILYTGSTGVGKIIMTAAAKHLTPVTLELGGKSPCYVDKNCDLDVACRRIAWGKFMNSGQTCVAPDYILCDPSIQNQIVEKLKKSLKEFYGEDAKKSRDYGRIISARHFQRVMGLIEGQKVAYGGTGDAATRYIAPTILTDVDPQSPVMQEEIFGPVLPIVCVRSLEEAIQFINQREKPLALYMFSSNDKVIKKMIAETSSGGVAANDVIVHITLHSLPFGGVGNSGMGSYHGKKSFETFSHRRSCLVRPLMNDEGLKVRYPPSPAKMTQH
How it was run: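 Protein at 0.2 µg/mL exposed 15 min to graded inhibitor concentrations. 1 mM 4-nitrobenzaldehyde substrate with NAD+ then added, run as for the ALDH1A1 assay.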

[2] = target: T2, Aldehyde dehydrogenase 1A1 (Homo sapiens, UniProt P00352); assay: Inhibition of ALDH1A1 (unknown origin) assessed as NADH formation using propionaldehyde as substrate
T2 sequence (P00352 whole entry): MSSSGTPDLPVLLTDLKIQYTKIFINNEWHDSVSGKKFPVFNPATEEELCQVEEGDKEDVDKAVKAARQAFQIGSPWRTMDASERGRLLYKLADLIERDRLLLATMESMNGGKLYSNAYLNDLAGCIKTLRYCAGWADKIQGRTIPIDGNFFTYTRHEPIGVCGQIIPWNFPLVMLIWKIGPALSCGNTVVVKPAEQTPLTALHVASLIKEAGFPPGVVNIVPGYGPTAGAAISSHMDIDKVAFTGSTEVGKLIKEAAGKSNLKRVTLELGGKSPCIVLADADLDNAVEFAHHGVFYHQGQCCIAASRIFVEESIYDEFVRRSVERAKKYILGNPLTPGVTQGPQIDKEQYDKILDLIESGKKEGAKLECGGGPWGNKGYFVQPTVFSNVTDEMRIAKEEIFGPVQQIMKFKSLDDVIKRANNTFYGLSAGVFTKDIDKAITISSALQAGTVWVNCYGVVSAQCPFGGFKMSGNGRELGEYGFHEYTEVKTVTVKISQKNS

[3] = target: T3, Aldehyde dehydrogenase, mitochondrial (Homo sapiens, UniProt P05091); assay: Inhibition of ALDH2 (unknown origin) assessed as NADH formation using acetaldehyde as substrate
T3 sequence (P05091 whole entry): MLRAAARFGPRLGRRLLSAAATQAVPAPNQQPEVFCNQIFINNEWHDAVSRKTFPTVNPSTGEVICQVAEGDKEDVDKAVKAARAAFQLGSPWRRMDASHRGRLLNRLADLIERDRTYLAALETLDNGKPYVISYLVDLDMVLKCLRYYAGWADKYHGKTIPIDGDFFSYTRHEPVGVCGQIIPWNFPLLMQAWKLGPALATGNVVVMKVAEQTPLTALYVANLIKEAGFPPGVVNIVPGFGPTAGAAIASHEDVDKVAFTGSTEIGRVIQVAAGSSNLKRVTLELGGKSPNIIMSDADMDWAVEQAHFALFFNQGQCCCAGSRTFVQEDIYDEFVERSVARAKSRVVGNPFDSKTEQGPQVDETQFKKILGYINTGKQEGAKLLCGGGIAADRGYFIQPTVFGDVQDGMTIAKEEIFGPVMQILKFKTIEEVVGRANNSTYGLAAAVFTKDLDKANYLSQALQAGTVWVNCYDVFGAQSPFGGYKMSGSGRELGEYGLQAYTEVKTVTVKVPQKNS
How it was run: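 Enzyme at 0.5 µg/mL preincubated 15 min with varied inhibitor concentrations. Reaction started with 2 mM acetaldehyde plus NAD+ in buffer, as for the ALDH1A1 assay.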

UACC-903 = assay: Antiproliferative activity against human UACC 903 cells measured after 72 hrs by MTS assay; assay type: functional, cell-based; settings: UACC-903, 72 h
How it was run: (§1)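 Cells seeded at 5,000 per well, left overnight at 37°C in 5% CO2, then exposed to a range of compound concentrations for 72 h. IC50 was fitted from dose-response curves, 3 independent experiments, reported as mean + SD.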

[4] = Antiproliferative activity against human 1205Lu cells measured after 72 hrs by MTS assay; assay type: functional, cell-based; how it was run: as §1
HCT-116 [5] = assay: Antiproliferative activity against human HCT116 cells measured after 72 hrs by MTS assay; assay type: functional, cell-based; settings: HCT-116, 72 h; how it was run: as §1
HT-29 = assay: Antiproliferative activity against human HT-29 cells measured after 72 hrs by MTS assay; assay type: functional, cell-based; settings: HT-29, 72 h; how it was run: as §1
NCI-H929 = assay: Antiproliferative activity against human NCIH929 cells measured after 72 hrs by MTS assay; assay type: functional, cell-based; settings: NCI-H929, 72 h; how it was run: as §1
U-266 = assay: Antiproliferative activity against human U266 cells measured after 72 hrs by MTS assay; assay type: functional, cell-based; settings: U-266, 72 h; how it was run: as §1
RPMI-8226 = assay: Antiproliferative activity against human RPMI8226 cells measured after 72 hrs by MTS assay; assay type: functional, cell-based; settings: RPMI-8226, 72 h; how it was run: as §1
[6] = Antiproliferative activity against human MM.1R cells measured after 72 hrs by MTS assay; assay type: functional, cell-based; how it was run: as §1
MM1.S = assay: Antiproliferative activity against human MM.1S cells measured after 72 hrs by MTS assay; assay type: functional, cell-based; how it was run: as §1
[7] = Cytotoxicity against human FF2441 cells measured after 72 hrs by MTS assay; assay type: cell-based; settings: FF2441, 72 h; how it was run: as §1
[8] = Toxicity in Swiss-Webster mouse assessed as body weight loss at 5 mg/kg/day, ip for 14 days; assay type: organism-based; settings: in vivo, 336 h, time 14 day
How it was run: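 Swiss-Webster mice received 5 mg/kg/day i.p. once daily for 14 days. Body weight, behaviour and physical distress were monitored, with % weight change compared against DMSO vehicle controls.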

HCT-116 [9] = assay: Induction of ROS production in human HCT-116 cells at 5 uM incubated for 24 hrs by DCFDA staining based fluorescence microscopic analysis; assay type: functional, cell-based
HCT-116 [10] = assay: Induction of ROS production in human HCT-116 cells at 5 uM incubated for 24 hrs in presence of NAC by DCFDA staining based fluorescence microscopic analysis; assay type: functional, cell-based
HCT-116 [11] = assay: Induction of lipid peroxidation in human HCT-116 cells at 5 uM incubated for 24 hrs by TBARS assay; assay type: functional, cell-based
How it was run: (§2)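 HCT116 cells treated 24 h with 5 µM compound, with or without 10 mM NAC. Pellets were sonicated on ice in PBS and lipids hydrolysed with acetic acid/NaOH. Free MDA was reacted with TBA and read at 530 nm, compared with DMSO control.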

HCT-116 [12] = assay: Induction of lipid peroxidation in human HCT-116 cells at 5 uM incubated for 24 hrs in presence of NAC by TBARS assay; assay type: functional, cell-based; how it was run: as §2
HCT-116 [13] = assay: Induction of apoptosis in human HCT-116 cells at 5 uM incubated for 24 hrs by annexinV- and […] staining based flow cytometry; assay type: functional, cell-based
How it was run: (§3)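 HCT116 cells treated 24 h with 5 µM compound, with or without 10 mM NAC. Cells were detached, PBS-washed, stained with Annexin-V-PE and 7-AAD, and analysed by flow cytometry. Annexin-V/7-AAD double-positive cells were scored as late apoptotic, relative to DMSO control.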

HCT-116 [14] = assay: Induction of apoptosis in human HCT-116 cells at 5 uM incubated for 24 hrs in presence of NAC by annexinV- and […] staining based flow cytometry; assay type: functional, cell-based; how it was run: as §3
HCT-116 [15] = assay: Induction of cell cycle arrest in human HCT-116 cells assessed as accumulation of cells at G2/M phase at 5 uM incubated for 24 hrs by PI staining based flow cytometry; assay type: functional
How it was run: (§4)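 HCT116 cells given 5 µM compound for 24 h, with or without 10 mM NAC. Cells were detached, PBS-washed, fixed in 70% ethanol and stained with propidium iodide. DNA content read by flow cytometry for cell-cycle distribution.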

HCT-116 [16] = assay: Induction of cell cycle arrest in human HCT-116 cells assessed as accumulation of cells at G2/M phase at 5 uM incubated for 24 hrs in presence of NAC by PI staining based flow cytometry; assay type: functional; how it was run: as §4

| Structure (SMILES) | IC50 [1] [nM] | IC50 [2] [nM] | IC50 [3] [nM] | also measured |
| --- | --- | --- | --- | --- |
| N=C(N)SCc1ccc(CN2C(=O)C(=O)c3ccccc32)cc1 | 4200 |  |  |  |
| N=C(N)SCc1ccc(CN2C(=O)C(=O)c3cccc(C(F)(F)F)c32)cc1 | 246 |  |  |  |
| N=C(N)SCc1ccc(CN2C(=O)C(=O)c3cc(Br)ccc32)cc1 | 4880 | 8520 | > 10000 |  |
| Br.N=C(N)SCc1ccc(CN2C(=O)C(=O)c3cc(Cl)cc(Cl)c32)cc1 | 219 | 279 | 1640 | IC50 (UACC-903): 3000 nM; IC50 [4]: 2400 nM; IC50 (HCT-116 [5]): 3200 nM; IC50 (HT-29): 2600 nM; IC50 (NCI-H929): 700 nM; IC50 (U-266): 2700 nM; IC50 (RPMI-8226): 1300 nM; IC50 [6]: 1600 nM; IC50 (MM1.S): 1600 nM; IC50 [7]: 5400 nM; Activity [8]: 10% |
| N=C(N)[Se]Cc1ccc(CN2C(=O)C(=O)c3cccc(F)c32)cc1 | 246 |  |  |  |
| N=C(N)SCc1ccc(CN2C(=O)C(=O)c3cc(Cl)ccc32)cc1 | 3070 |  |  |  |
| N=C(N)[Se]Cc1ccc(CN2C(=O)C(=O)c3cc(Br)ccc32)cc1 | 344 |  |  |  |
| N=C(N)[Se]Cc1ccc(CN2C(=O)C(=O)c3cc(C(F)(F)F)ccc32)cc1 | 1520 |  |  |  |
| N=C(N)[Se]Cc1ccc(CN2C(=O)C(=O)c3cccc(Br)c32)cc1 | > 10000 |  |  |  |
| N=C(N)[Se]Cc1ccc(CN2C(=O)C(=O)c3cc(Br)cc(Br)c32)cc1 | 333 | 397 | 2010 |  |
| N=C(N)SCc1ccc(CN2C(=O)C(=O)c3cc(F)cc(Br)c32)cc1 | 219 |  |  |  |
| N=C(N)[Se]Cc1ccc(CN2C(=O)C(=O)c3cc(F)cc(Br)c32)cc1 | 368 | 420 | 1920 |  |
| N=C(N)[Se]Cc1ccc(CN2C(=O)C(=O)c3cccc(Cl)c32)cc1 | > 10000 | > 10000 | > 10000 |  |
| N=C(N)SCc1ccc(CN2C(=O)C(=O)c3cccc(Cl)c32)cc1 | 3590 | 177 | > 10000 |  |
| N=C(N)SCc1ccc(CN2C(=O)C(=O)c3cccc(F)c32)cc1 | 241 | 598 | > 10000 |  |
| N=C(N)[Se]Cc1ccc(CN2C(=O)C(=O)c3cccc(C(F)(F)F)c32)cc1 | 251 | 657 | 3490 |  |
| N=C(N)[Se]Cc1ccc(CN2C(=O)C(=O)c3cc(F)ccc32)cc1 | 2360 |  |  |  |
| N=C(N)[Se]Cc1ccc(CN2C(=O)C(=O)c3cc(Cl)ccc32)cc1 | 2770 |  |  |  |
| N=C(N)[Se]Cc1ccc(CN2C(=O)C(=O)c3cc(Cl)cc(Cl)c32)cc1 | 327 |  |  |  |
| N=C(N)SCc1ccc(CN2C(=O)C(=O)c3cccc(Br)c32)cc1 | 6320 |  |  |  |
| Br.N=C(N)SCc1ccc(CN2C(=O)C(=O)c3cc(C(F)(F)F)ccc32)cc1 | 360 | 334 | 2140 | IC50 (UACC-903): 5700 nM; IC50 [4]: 5700 nM; IC50 (HCT-116 [5]): 5700 nM; IC50 (HT-29): 4900 nM; IC50 (NCI-H929): 1500 nM; IC50 (U-266): 2600 nM; IC50 (RPMI-8226): 1600 nM; IC50 [6]: 1700 nM; IC50 (MM1.S): 2200 nM; IC50 [7]: 20700 nM; Activity [8]: 2%; Activity (HCT-116 [9]): Active; Activity (HCT-116 [10]): inactive; Activity (HCT-116 [11]): Active; Activity (HCT-116 [12]): inactive; Activity (HCT-116 [13]): Active; Activity (HCT-116 [14]): inactive; Activity (HCT-116 [15]): Active; Activity (HCT-116 [16]): inactive |
| N=C(N)[Se]Cc1ccc(CN2C(=O)C(=O)c3ccccc32)cc1 | 4010 |  |  |  |
| N=C(N)SCc1ccc(CN2C(=O)C(=O)c3cc(F)ccc32)cc1 | 2860 |  |  |  |
| O=C1C(=O)N(Cc2ccccc2)c2ccccc21 |  |  |  | IC50 (UACC-903): > 100000 nM; IC50 [4]: > 100000 nM; IC50 [7]: > 100000 nM |
